The source of these data is paper PMC8526398 (Bioorganic & medicinal chemistry letters, 2021).

In series [1] the target is full-length human GRB2 (EGFR/GRB2 PPI) (Homo sapiens, UniProt P62993). In kind it is binding.
A short description of series [2]: Parallel artificial membrane permeability assay. It counts as in vitro ADME. Conditions: PAMPA, 1% egg lecithin in n-dodecane. The method in brief: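 Artificial membrane of 1% egg lecithin in n-dodecane. Test compound at 500 μM added to the donor side; incubated 5 h at room temperature. Compound in the receiving solution quantified by HPLC. Percent transport (%T) and apparent permeability coefficient (Papp, cm·s−1) calculated from previously reported equations; values given with SD.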

A further series has as its system EGFR/GRB2 PPI. The note with it: cited from earlier work.

Sequence of full-length human GRB2 (EGFR/GRB2 PPI) (P62993 whole entry): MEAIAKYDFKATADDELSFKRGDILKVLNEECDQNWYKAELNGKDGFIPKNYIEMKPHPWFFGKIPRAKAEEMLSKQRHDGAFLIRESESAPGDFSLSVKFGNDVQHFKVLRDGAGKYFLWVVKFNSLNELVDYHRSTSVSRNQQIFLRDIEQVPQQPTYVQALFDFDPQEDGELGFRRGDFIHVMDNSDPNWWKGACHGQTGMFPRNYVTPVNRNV

The term Ki denotes the dissociation constant of the complex between target and ligand, obtained from inhibition or displacement. A high value points to a looser hold on the target. `COC(=O)Cc1ccc([C@H]2/C=C/C[C@@H](Cc3cccc4ccccc34)CNC(=O)[C@H](CC(N)=O)NC(=O)C3(CCCCC3)NC(=O)C2)cc1` [Compound 8]: in series [1], the inhibition constant Ki is > 20000 nM.

For the compound `NC(=O)C[C@@H]1NC(=O)C2(CCCCC2)NC(=O)C[C@@H](c2ccc(CP(=O)(O)O)cc2)/C=C/C[C@@H](Cc2cccc3ccccc23)CNC1=O` [Compound 3], the “permeability through the artificial membrane (in words)” value in series [2] was “poor permeability”.

Take `CC(=O)N[C@@H](Cc1ccc(OP(=O)(O)O)cc1)C(=O)NC1(C(=O)N[C@@H](CC(N)=O)C(=O)NCCCc2cccc3ccccc23)CCCCC1` [Compound 2]: the “IC50 relative to compound 1” value in the series on EGFR/GRB2 PPI was “two orders of magnitude lower than 1”.

In general, IC50 refers to the concentration at which inhibition is half-maximal. As for `NC(=O)C[C@@H]1NC(=O)C2(CCCCC2)NC(=O)[C@@H](CC(=O)O)[C@@H](c2ccc(CP(=O)(O)O)cc2)/C=C/C[C@@H](Cc2cccc3ccccc23)CNC1=O` [Compound 4], in the series on EGFR/GRB2 PPI, the IC50 is 2 nM.

With `NC(=O)C[C@@H]1NC(=O)C2(CCCCC2)NC(=O)C[C@@H](c2ccc(CC(=O)O)cc2)/C=C/C[C@@H](Cc2cccc3ccccc23)CNC1=O` [Compound 7], in series [2], the “permeability through the artificial membrane (in words)” value is listed as “good permeability”.
